Measurements: ChEMBL document CHEMBL4052732, “Design, synthesis and biological evaluation of GPR55 agonists” (Bioorg Med Chem, 2017)

Assays:
[1] = biological target: T1, G-protein coupled receptor 55 (Homo sapiens, UniProt Q9Y2T6); assay: Agonist activity at HA-epitope-tagged variant of GPR55E with serine enhanced C terminus (unknown origin) expressed in human U2OS cells assessed as increase in GFP-tagged beta arrestin2 recruitment after 75 mins by fluorescence assay; type: cell-based
Target sequence in this assay (Q9Y2T6 whole entry, looked up): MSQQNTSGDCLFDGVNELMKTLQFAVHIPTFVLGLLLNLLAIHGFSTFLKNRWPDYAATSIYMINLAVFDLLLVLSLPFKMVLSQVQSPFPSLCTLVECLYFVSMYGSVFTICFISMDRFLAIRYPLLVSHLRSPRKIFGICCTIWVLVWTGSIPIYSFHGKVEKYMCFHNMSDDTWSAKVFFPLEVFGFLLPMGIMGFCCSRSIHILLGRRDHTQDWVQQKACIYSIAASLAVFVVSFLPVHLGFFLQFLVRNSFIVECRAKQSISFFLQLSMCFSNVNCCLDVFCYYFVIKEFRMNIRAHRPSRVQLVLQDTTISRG

[2] = biological target: Cannabinoid receptor 2 (Homo sapiens, UniProt P34972); assay: Agonist activity at human CB2 receptor expressed in U2OS cells assessed as increase in GFP-tagged beta arrestin recruitment after 75 mins by fluorescence assay; type: functional, cell-based
[3] = biological target: Cannabinoid receptor 1 (Homo sapiens, UniProt P21554); assay: Agonist activity at human brain CB1 receptor expressed in U2OS cells assessed as increase in beta arrestin recruitment after 60 mins by fluorescence assay; type: functional, cell-based
[4] = biological target: T1, G-protein coupled receptor 55; assay: Agonist activity at beta-galactosidase enzyme fragment-fused GPR55 (unknown origin) expressed in CHOK1 cells assessed as increase in N-terminal deletion beta-galactosidase mutant-tagged beta arrestin recruitment measured for 1 sec by chemiluminescence based pathhunter assay; type: functional, cell-based
In short: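 CHO-K1 cells stably co-expressing the receptor–β-gal fragment fusion and the β-arrestin–deletion-mutant fusion, kept in selection medium, passaged up to 10 times. Ligands tested from 0.5 nM to 30 μM. Chemiluminescent substrate signal read at room temperature for 1 s. Vehicle readings subtracted from ligand readings (RLU), and EC50 obtained from these values. LPI served as positive control. Run in triplicate, repeated at least 3 times.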
Target sequence in this assay (Q9Y2T6 whole entry, looked up, stated change not applied): as the sequence (Q9Y2T6 whole entry, looked up) above

Sequence of Cannabinoid receptor 1 (P21554 whole entry, the tested form may be a part): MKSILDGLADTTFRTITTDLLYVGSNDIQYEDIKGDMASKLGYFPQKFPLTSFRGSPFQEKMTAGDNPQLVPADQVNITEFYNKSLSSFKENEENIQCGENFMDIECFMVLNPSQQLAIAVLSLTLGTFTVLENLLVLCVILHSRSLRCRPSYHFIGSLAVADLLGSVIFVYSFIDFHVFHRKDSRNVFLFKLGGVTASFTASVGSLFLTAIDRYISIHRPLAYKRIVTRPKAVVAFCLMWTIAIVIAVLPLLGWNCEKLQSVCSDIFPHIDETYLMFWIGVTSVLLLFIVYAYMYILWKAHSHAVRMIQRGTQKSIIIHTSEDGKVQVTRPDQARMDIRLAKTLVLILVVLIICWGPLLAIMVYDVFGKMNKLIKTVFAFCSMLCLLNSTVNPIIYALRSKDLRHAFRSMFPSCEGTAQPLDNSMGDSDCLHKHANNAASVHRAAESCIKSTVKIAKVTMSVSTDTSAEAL
Sequence of Cannabinoid receptor 2 (P34972 whole entry): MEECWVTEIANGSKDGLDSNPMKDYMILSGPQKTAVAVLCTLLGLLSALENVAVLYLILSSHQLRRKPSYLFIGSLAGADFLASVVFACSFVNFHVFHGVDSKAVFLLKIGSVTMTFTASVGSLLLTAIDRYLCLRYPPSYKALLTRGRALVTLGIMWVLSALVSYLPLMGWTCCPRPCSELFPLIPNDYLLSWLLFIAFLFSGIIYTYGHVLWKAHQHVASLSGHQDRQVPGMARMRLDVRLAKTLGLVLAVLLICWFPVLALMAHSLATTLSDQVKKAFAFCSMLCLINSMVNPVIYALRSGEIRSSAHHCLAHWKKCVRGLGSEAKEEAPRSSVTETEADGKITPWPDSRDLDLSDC

SMILES | EC50 [4] | other results
COc1ccc2cc(C)c3nnc(SCC(=O)Nc4nc(-c5ccc(F)cc5)cs4)n3c2c1 |  | EC50 [1]: 160 nM; EC50 [2]: > 30000 nM; EC50 [3]: > 30000 nM
COc1ccccc1/C=C/C(=O)NC(=S)Nc1ccc(S(=O)(=O)N(Cc2ccc(O)cc2)c2ccccc2)cc1 | 500 nM | 
COc1ccccc1/C=C/C(=O)NC(=S)Nc1ccc(S(=O)(=O)N(Cc2ccncc2)c2ccccc2)cc1 | 300 nM | 
CN(c1ccccc1)S(=O)(=O)c1ccc(NC(=S)NC(=O)c2cnc3ccccc3c2)cc1 | > 30000 nM | 
COc1ccccc1/C=C/C(=O)NC(=S)Nc1ccc(S(=O)(=O)N(Cc2ccccc2O)c2ccccc2)cc1 | 2000 nM | 
COc1ccccc1/C=C/C(=O)NC(=S)Nc1ccc(S(=O)(=O)N(Cc2cccc(O)c2)c2ccccc2)cc1 | 2000 nM | 
CN(c1ccccc1)S(=O)(=O)c1ccc(NC(=S)NC(=O)c2ccc3cccnc3c2)cc1 | 1000 nM | 
O=C(NC(=S)Nc1ccc(S(=O)(=O)N(CCO)c2ccccc2)cc1)c1ccc2cccnc2c1 | 200 nM | 
COc1ccccc1/C=C/C(=O)NC(=S)Nc1ccc(S(=O)(=O)N(Cc2ccc(CO)o2)c2ccccc2)cc1 | 100 nM | 
COc1ccccc1/C=C/C(=O)NC(=S)Nc1ccc(S(=O)(=O)NCCO)cc1 | > 30000 nM | 
O=C(NC(=S)Nc1ccc(S(=O)(=O)N(CCO)c2ccccc2)cc1)c1ccc2cc(CCO)ccc2c1 | 20000 nM | 
O=C(NC(=S)Nc1ccc(S(=O)(=O)N(Cc2ccc(O)cc2)c2ccccc2)cc1)c1ccc2cccnc2c1 | 500 nM | 
Cc1cccc(N2CCN(C(=O)c3cc(S(=O)(=O)N(C)C)ccc3N3CCCC3)CC2)c1C |  | EC50 [1]: 260 nM; EC50 [2]: > 30000 nM; EC50 [3]: > 30000 nM
O=C(NC(=S)Nc1ccc(S(=O)(=O)N(Cc2ccncc2)c2ccccc2)cc1)c1ccc2cccnc2c1 | 900 nM | 
COc1ccccc1/C=C/C(=O)NC(=S)Nc1ccc(S(=O)(=O)N(C)c2ccncc2)cc1 | 500 nM | 
COc1ccccc1/C=C/C(=O)NC(=S)Nc1ccc(S(=O)(=O)Nc2onc(C)c2C)cc1 | > 30000 nM | 
COc1ccccc1/C=C/C(=O)NC(=S)Nc1ccc(S(=O)(=O)N(CCO)c2ccccc2)cc1 | 700 nM | 
COc1ccccc1/C=C/C(=O)NC(=S)Nc1ccc(S(=O)(=O)N(C)c2ccccc2)cc1 |  | EC50 [1]: 110 nM; EC50 [2]: > 30000 nM; EC50 [3]: > 30000 nM
CN(c1ccccc1)S(=O)(=O)c1ccc(NC(=S)NC(=O)c2ccc3cc(CO)ccc3c2)cc1 | 4000 nM | 
CN(c1ccccc1)S(=O)(=O)c1ccc(NC(=S)NC(=O)c2ccc3cc(CCO)ccc3c2)cc1 | 300 nM | 
O=C(NC(=S)Nc1ccc(S(=O)(=O)N(Cc2ccc(CO)o2)c2ccccc2)cc1)c1ccc2cc(CCO)ccc2c1 | 6000 nM | 
COc1ccccc1/C=C/C(=O)NC(=S)Nc1ccc(S(=O)(=O)NCC(O)CO)cc1 (stereo not given) | > 30000 nM | 
COc1ccccc1/C=C/C(=O)NC(=S)Nc1ccc(S(=O)(=O)Nc2ccccc2)cc1 | 600 nM | 
O=C(NC(=S)Nc1ccc(S(=O)(=O)N(Cc2ccc(CO)o2)c2ccccc2)cc1)c1ccc2cccnc2c1 | 600 nM | 
